Screening results (PubChem)
MrgX1 ag: agonists of human MrgX1 receptor. 310,000 tested, 0.44% active. B-score at 10 µM. AID 588627. MrgX1-HEK293 cells, Fluo-4 calcium fluorescence, agonist mode; hits give high values. Q96LB2;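 active = calcium response B-score plate-corrected fluorescence ratio at least 3 library SD, with starting fluorescence B-score inside 5 SD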
Target sequence (Q96LB2 whole entry, looked up): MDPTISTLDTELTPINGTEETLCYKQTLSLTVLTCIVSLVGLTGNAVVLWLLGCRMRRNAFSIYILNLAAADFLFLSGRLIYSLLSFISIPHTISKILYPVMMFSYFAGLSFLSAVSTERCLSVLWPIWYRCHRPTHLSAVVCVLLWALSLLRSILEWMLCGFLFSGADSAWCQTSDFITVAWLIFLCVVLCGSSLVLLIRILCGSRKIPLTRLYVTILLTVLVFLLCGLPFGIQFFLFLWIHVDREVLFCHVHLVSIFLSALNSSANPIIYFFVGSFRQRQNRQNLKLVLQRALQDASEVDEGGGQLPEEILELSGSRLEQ
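Test system: Stable human MrgX1 HEK293 cell line | Schedule: Overnight plating before 1 h dye loading | Read-out basis: Baseline-normalised fluorescence change ratio, B-scored | Detection: Kinetic calcium dye fluorescence, Fluo-4 NW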
MrgX1 antag: antagonists of human MrgX1 receptor | Q96LB2 | MRGX1-HEK293 calcium flux, Fluo-4, BAM8-22 antagonism; hits give low values | B-score at 10 µM | 310,000 tested, 1.3% active;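 active = calcium-response B-score plate-corrected more than 3 library SD below zero, starting fluorescence within 5 deviations, no agonist response on first addition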;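 note: peak minus trough fluorescence over baseline after final BAM8-22 challenge near maximal dose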
MrgX1 PAM: allosterically activates human MrgX1 receptor signaling; B-score at 10 µM; AID 588675; MrgX1-HEK293, Fluo-4 calcium flux, FDSS; hits give high values; 310,000 tested, 0.63% active; Q96LB2;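 active = plate-corrected calcium response at least 3 library SD above typical, normal starting fluorescence, not activating the receptor alone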;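 note: compound read alongside a low EC10 to EC30 dose of BAM8-22 agonist; peak minus trough fluorescence over baseline measured at the second addition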
RGS4 pot: potentiators or activators of RGS4; HEK293 M3R/inducible RGS4, carbachol calcium flux Fluo4; hits give low values; B-score at 10 µM; 310,000 tested, 0.92% active; AID 463111;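 active = B-score of the integrated calcium signal more than 4 SD below the library mean, with starting fluorescence not abnormally high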;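 note: negative B-score means reduced calcium response which marks RGS4 activation or potentiation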
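Assay system: HEK293 FlpIn-TREx cells, stable M3R, doxycycline-inducible RGS4 / Probe or stimulus: carbachol, ECmax concentration / Times: overnight RGS4 induction, 30 min dye load 37 °C, 20 min compound RT / Signal: kinetic calcium fluorescence imaging with Fluo4-AM dye, 2 µM / Measure: Agonist-evoked peak-minus-minimum fluorescence over baseline, integrated ratio, B score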
RGS4 inh: human RGS4 inhibition; P49798; HEK293 M3R/RGS4 inducible, Fluo-4 calcium flux; hits give high values; triggered by carbachol at its EC20; B-score at 10 µM; 310,000 tested, 0.45% active; AID 463165;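 active = B-score, a plate-corrected calcium signal, over three deviations above library mean, with baseline fluorescence within five deviations of library mean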;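 note: RGS4 expression induced by doxycycline in cells with stable M3 receptor; B-score is computed from the integrated fluorescence ratio over baseline after carbachol; higher B-score means a larger calcium signal and so more RGS4 inhibition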
Target sequence (P49798 whole entry, looked up): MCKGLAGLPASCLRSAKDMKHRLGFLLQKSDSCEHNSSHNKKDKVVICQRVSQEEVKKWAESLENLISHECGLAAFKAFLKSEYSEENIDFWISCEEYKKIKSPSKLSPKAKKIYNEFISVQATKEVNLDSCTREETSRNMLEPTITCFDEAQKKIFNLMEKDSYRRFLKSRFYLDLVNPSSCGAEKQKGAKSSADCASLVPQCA
MrgX1 ant reconf: confirmation of human MrgX1 receptor antagonists; shares compounds with MrgX1 antag; MrgX1-HEK293, BAM8-22 calcium flux, Fluo-4; hits give low values; remaining BAM8-22 calcium response % of control (hits give low values), % at 10 µM; 2,300 tested, 19% active;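 active = remaining agonist calcium response no higher than 100% minus 3 SD of agonist-only control wells, with starting fluorescence near control levels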;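 note: agonist BAM8-22 given at a near maximal EC90 to ECmax level; peak minus minimum fluorescence divided by baseline after agonist addition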
HEK293 Ca flux: activity in parental HEK293 cells lacking MrgX1; 4,000 tested, 2% active; AID 624111; Fluo-4 calcium fluorescence, FDSS; fluorescence ratio F(max-min)/F0 at 10 µM; shares compounds with MrgX1 antag;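 active = duplicate-averaged calcium fluorescence ratio at least three times the standard deviation of buffer wells, a nonspecific response in parental cells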
HEK293 Ca counter: MrgX1 allosteric activator counter-screen hit in parental HEK293 cells; shares compounds with MrgX1 antag; parental HEK293 calcium flux, Fluo-4 fluorescence ratio; hits give high values; fluorescence ratio F(max-min)/F0 at 10 µM; 4,000 tested, 0.4% active;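 active = calcium fluorescence ratio, averaged over duplicates, at least 3 SD of the buffer-well ratio, meaning a nonspecific response in receptor-free cells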;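 note: untransfected parental HEK293 lacking MrgX1 used as counterscreen for MrgX1 allosteric activators; fluorescence change taken during the second addition on a kinetic imager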
HEK293 Ca cntr2: activity in parental HEK293 cells lacking MrgX1 receptor; shares compounds with MrgX1 antag; Fluo-4 calcium fluorescence (FDSS); hits give high values; fluorescence ratio F(max-min)/F0 at 10 µM; 4,000 tested, 8.7% active; AID 624115;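 active = calcium fluorescence ratio at least three times the spread of buffer wells, meaning a non-specific response in parental cells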
Of the large screens only hits and unclear results are named; the others gave an inactive call (follow-up assays come after a bar, where shown). Only some compounds are listed: those with a hit (about 3.5% of all), similar ones and a draw of the others.

CCN(CC)C(=O)Oc1ccc2ccccc2c1Cl	none
CC1CN(C(=O)c2ccc(S(=O)(=O)Nc3ccccc3F)cc2)CC(C)O1 (centres undefined)	none
O=C1CCCC2=C1Sc1ccccc1N2	MrgX1 antag -4.79 | MrgX1 ant reconf inactive | HEK293 Ca flux inactive | HEK293 Ca counter inactive | HEK293 Ca cntr2 inactive
CCCc1[nH]nc2c1C(c1cc(OC)ccc1F)C(C#N)=C(N)O2 (centres undefined)	none
CCn1cc(C2C(C(=O)Nc3ccc(Br)cn3)=C(C)NC3=C2C(=O)CCC3)c(C)n1 (centres undefined)	none
COCCn1c(C)cc(C(=O)CSc2n[nH]c(N)n2)c1C	MrgX1 antag -4.8 | MrgX1 ant reconf inactive | HEK293 Ca flux inactive | HEK293 Ca counter inactive | HEK293 Ca cntr2 inactive
CC1CCCC(C)N1C(=O)COC(=O)Cc1ccc(Cl)cc1 (centres undefined)	none
COc1ccc(OC)c(C(C)NC(=O)Nc2cccc(C(C)=O)c2)c1 (centres undefined)	MrgX1 antag -10 | MrgX1 ant reconf inactive | HEK293 Ca flux inactive | HEK293 Ca counter inactive | HEK293 Ca cntr2 inactive
Cc1cc(NC(=O)CSc2ccc(-c3ccc(Br)cc3)nn2)no1	MrgX1 antag -8.21 | MrgX1 ant reconf inactive | HEK293 Ca flux inactive | HEK293 Ca counter inactive | HEK293 Ca cntr2 inactive
CCN(CC)S(=O)(=O)c1ccc(OC(C)C)nc1	MrgX1 antag -5.9 | MrgX1 ant reconf inactive | HEK293 Ca flux inactive | HEK293 Ca counter inactive | HEK293 Ca cntr2 inactive
COc1ccc(Nc2nc(NCCO)nc(N3CCCC3)n2)cc1	MrgX1 antag -5.5 | MrgX1 ant reconf inactive | HEK293 Ca flux inactive | HEK293 Ca counter inactive | HEK293 Ca cntr2 inactive
CCCNC(=O)c1cccc(NC(=O)C(C)C)c1	MrgX1 antag -7.3 | MrgX1 ant reconf inactive | HEK293 Ca flux inactive | HEK293 Ca counter inactive | HEK293 Ca cntr2 48
COc1ccc(N2CC(C(=O)Nc3ccccc3N3CCCC3)CC2=O)c(OC)c1 (centres undefined)	MrgX1 antag -5.78 | MrgX1 ant reconf inactive | HEK293 Ca flux inactive | HEK293 Ca counter inactive | HEK293 Ca cntr2 inactive
CSCCC(C(=O)N1CC2(C)CC1CC(C)(C)C2)N1C(=O)c2ccccc2C1=O (centres undefined)	none
COCCNC(=S)NN=C1CCCCCC1	none (no result: MrgX1 ag, MrgX1 antag, MrgX1 PAM)
CC(=O)NCCc1c[nH]c2ccc(O)cc12	MrgX1 antag -5.08 | MrgX1 ant reconf inactive | HEK293 Ca flux inactive | HEK293 Ca counter inactive | HEK293 Ca cntr2 inactive
Cc1cc(C)cc(N2C(=O)c3nccnc3C2=O)c1	none
Cc1ccc2c(c1)nnn2C1CCN(S(=O)(=O)c2ccc(C(=O)N(C)C)cc2)CC1	MrgX1 antag -7 | MrgX1 ant reconf inactive | HEK293 Ca flux inactive | HEK293 Ca counter inactive | HEK293 Ca cntr2 inactive
O=C(O)CCNc1ccc(NCCC(=O)O)c2c1C(=O)c1ccccc1C2=O	MrgX1 antag -4.7 | MrgX1 ant reconf inactive | HEK293 Ca flux inactive | HEK293 Ca counter inactive | HEK293 Ca cntr2 inactive
CCCc1[nH]n(-c2ccc([N+](=O)[O-])cc2)c(=O)c1C=NCCc1c[nH]c2ccccc12	none
CCOC(=O)C(C)Sc1nc(=O)n2ccccc2n1 (centres undefined)	MrgX1 antag -5.1 | MrgX1 ant reconf inactive | HEK293 Ca flux inactive | HEK293 Ca counter inactive | HEK293 Ca cntr2 inactive
CN1CCN(c2ccc(S(=O)(=O)N3CCCCC3)cc2NC(=O)COc2ccc(F)cc2)CC1	none
CC(=O)c1cccc(S(=O)(=O)NC2CC2)c1	MrgX1 antag -6.8 | MrgX1 ant reconf inactive | HEK293 Ca flux inactive | HEK293 Ca counter inactive | HEK293 Ca cntr2 inactive
